Results on seven molecules are retold here after ChEMBL document CHEMBL1124257, “An examination of O-2-isocephems as orally absorbable antibiotics” (J Med Chem, 1988).

Converted amounts (≈) assume the structure as drawn.

The test system of one data set is Haemophilus influenzae. The data set is described as follows: Minimum inhibitory concentration (MIC) against Haemophilus influenzae by 2-fold microdilution technique. The class given is functional. To be noted: Haemophilus influenzae; read-out: MIC. An outline of the steps: (§1)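 For each organism, an overnight culture was grown in Mueller-Hinton broth at 37 °C. Twofold microtiter dilutions in Nutrient Broth covered 0.005–125 µg/mL. Each well received about 10^4 organisms, and plates were incubated 18 h at 37 °C. MIC was the lowest concentration giving no visible growth.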
(In general: Broth dilution looks for growth in wells or tubes with falling amounts of substance.)

Data set [1] concerns Escherichia coli. The data set is described as follows: Protective dose (PD50) against Escherichia coli infected mice. To be noted: read-out: PD50. The class given is functional. The method, boiled down: (§2)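 Male Swiss-Webster mice (20 ± 2 g) were challenged intraperitoneally with enough bacteria to kill untreated controls within 72 h. Drug was given orally by gavage twice: at 0 and 2 h after E. coli challenge, or at 1 and 3.5 h after S. pneumoniae challenge. PD50 is the dose in mg/kg per dose that protects 50% of animals.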

Another data set concerns Enterococcus faecalis. The data set is described as follows: Minimum inhibitory concentration (MIC) against Streptococcus faecalis by 2-fold microdilution technique. The class given is functional. To be noted: Enterococcus faecalis; read-out: MIC. An outline of the steps: as §1
Data set [2] is described as follows: Cmax was measured in mice after an oral dose of 50 mg/kg. The class given is ADME, organism-based. Also on record: dose 50 mg/kg, route oral. Particulars: mouse, in vivo. The method, boiled down: (§3)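 Male Swiss-Webster mice (20 ± 2 g) were given a single 50 mg/kg oral dose by gavage. Blood concentrations and urine levels were measured by microbiological assay, and urinary recovery was taken over 0–6 h.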

For data set [3], the system named is Mus musculus. As to the kind of experiment: Area under curve(AUC) was measured in mice after oral administration. The class given is ADME, organism-based. Also on record: concentration or dose not given beside the values; unit not given here. Particulars: in vivo. An outline of the steps:
as §3

The next data set deals with Staphylococcus aureus. The data set is described as follows: Minimum inhibitory concentration (MIC) against Staphylococcus aureus by 2-fold microdilution technique. The class given is functional. To be noted: Staphylococcus aureus; read-out: MIC. The method, boiled down: as §1
Data set [4] has as its system Escherichia coli. The data set is described as follows: Minimum inhibitory concentration (MIC) […] against Escherichia coli. The class given is functional. To be noted: Escherichia coli; read-out: MIC. The method, boiled down:
as §1

For another data set, the system named is Klebsiella pneumoniae. As to the kind of experiment: Minimum inhibitory concentration (MIC) against Klebsiella pneumoniae by 2-fold microdilution technique. Format: functional. To be noted: Klebsiella pneumoniae; read-out: MIC. The method, boiled down: as §1
For the next data set, the system named is Proteus mirabilis. The data set is described as follows: Minimum inhibitory concentration (MIC) against Proteus mirabilis by 2-fold microdilution technique. To be noted: Proteus mirabilis; read-out: MIC. Format: functional. The method, boiled down: as §1
For data set [5], the species on record is Mus musculus. As to the kind of experiment: Percentage of dose recovered after 0-6 hr in the urine of mice was measured. Format: ADME, organism-based. To be noted: in vivo. An outline of the steps: as §3
In the next data set the test system is Streptococcus pyogenes. The data set is described as follows: Minimum inhibitory concentration (MIC) against Streptococcus pyogenes by 2-fold microdilution technique. Particulars: Streptococcus pyogenes; read-out: MIC. Format: functional. The method, boiled down: as §1
The subject of data set [6] is Streptococcus pneumoniae. As to the kind of experiment: Minimum inhibitory concentration (MIC) […] against Streptococcus pneumoniae. The class given is functional. Particulars: Streptococcus pneumoniae; read-out: MIC. An outline of the steps:
as §1

In data set [7] the test system is Escherichia coli. The data set is described as follows: Minimum inhibitory concentration (MIC) against Escherichia coli by 2-fold microdilution technique. The class given is functional. Particulars: Escherichia coli; read-out: MIC. The method, boiled down:
as §1

Data set [8] is described as follows: Half life was measured. The class given is ADME. An outline of the steps:
as §3

The subject of data set [9] is Streptococcus pneumoniae. As to the kind of experiment: Minimum inhibitory concentration (MIC) against Streptococcus pneumoniae by 2-fold microdilution technique. Format: functional. Particulars: Streptococcus pneumoniae; read-out: MIC. The method, boiled down: as §1
For data set [10], the system named is Streptococcus pneumoniae. As to the kind of experiment: Protective dose (PD50) against Streptococcus pneumoniae infected mice. Format: functional. Particulars: Streptococcus pneumoniae; read-out: PD50. The method, boiled down: as §2

Regarding `C=CCC1=C(C(=O)O)N2C(=O)[C@@H](NC(=O)[C@H](N)c3ccc(O)cc3)[C@H]2CO1`, the MIC turned out to be 2 µg/mL (≈ 5.36 µM) in the data set with Haemophilus influenzae; 1 µg/mL (≈ 2.68 µM) in the data set with Enterococcus faecalis; 0.13 µg/mL (≈ 0.348 µM) in the data set with Staphylococcus aureus; 4 µg/mL (≈ 10.7 µM) in the data set with Escherichia coli [4]; 16 µg/mL (≈ 42.9 µM) with Klebsiella pneumoniae; 1 µg/mL (≈ 2.68 µM) with Proteus mirabilis. Further, the MIC in the data set with Streptococcus pyogenes came out at 0.008 µg/mL (≈ 0.0214 µM); in the data set on Streptococcus pneumoniae [6], 0.016 µg/mL (≈ 0.0429 µM); with Escherichia coli [7], 2 µg/mL (≈ 5.36 µM); with Streptococcus pneumoniae [9], 0.03 µg/mL (≈ 0.0804 µM). For the same molecule, the ED50 was determined as 9.2 mg/kg in the data set with Escherichia coli [1] and 1 mg/kg in the data set with Streptococcus pneumoniae [10]. In [2], the peak level (Cmax) was 31000 ng/mL. The AUC in the data set with Mus musculus [3] is 32. Besides, the “Urinary recovery (% of dose, 0-6 h)” value in the data set listed under Mus musculus [5] was determined as 46%. In [8], the half-life (as a rule, how long it takes for the measured level to halve) was found to be 32 min.

With `CC1=C(C(=O)O)N2C(=O)[C@@H](NC(=O)[C@H](N)c3ccc(O)cc3)[C@H]2CO1`, the MIC in the data set on Haemophilus influenzae came to 8 µg/mL (≈ 23 µM); in the data set with Enterococcus faecalis, 16 µg/mL (≈ 46.1 µM); in the data set with Staphylococcus aureus it was 1 µg/mL (≈ 2.88 µM); in the data set with Escherichia coli [4], 8 µg/mL (≈ 23 µM); with Klebsiella pneumoniae, 8 µg/mL (≈ 23 µM); in the data set on Proteus mirabilis, 4 µg/mL (≈ 11.5 µM). The MIC in the data set with Streptococcus pyogenes was found to be 0.13 µg/mL (≈ 0.374 µM); in the data set with Streptococcus pneumoniae [6], 0.13 µg/mL (≈ 0.374 µM); in the data set with Escherichia coli [7], 8 µg/mL (≈ 23 µM); with Streptococcus pneumoniae [9], 0.13 µg/mL (≈ 0.374 µM). For the same molecule, the results for the ED50 in the data set on Escherichia coli [1] and in the data set with Streptococcus pneumoniae [10] were 11 mg/kg and 2.1 mg/kg, respectively.

For the molecule `C=CC1=C(C(=O)O)N2C(=O)[C@@H](NC(=O)[C@H](N)c3ccc(O)cc3)[C@H]2SC1`, the MIC was determined as 2 µg/mL (≈ 5.33 µM) in the data set with Enterococcus faecalis; 0.25 µg/mL (≈ 0.666 µM) in the data set with Staphylococcus aureus; 16 µg/mL (≈ 42.6 µM) with Klebsiella pneumoniae; 4 µg/mL (≈ 10.7 µM) in the data set with Proteus mirabilis; 0.03 µg/mL (≈ 0.0799 µM) in the data set with Streptococcus pyogenes; 4 µg/mL (≈ 10.7 µM) in the data set on Escherichia coli [7]. In addition, the MIC in the data set on Streptococcus pneumoniae [9] came out at 0.03 µg/mL (≈ 0.0799 µM). Further, the highest concentration (Cmax) (in general, the maximum level reached in the sampled fluid or tissue) in data set [2] was found to be 22000 ng/mL. The same molecule came in with an AUC with Mus musculus [3] of 21. The same molecule came in with a half-life in data set [8] of 29 min.

Consider `N[C@@H](C(=O)N[C@@H]1C(=O)N2C(C(=O)O)=C(/C=C\C(F)(F)F)OC[C@H]12)c1ccc(O)cc1` (relative stereo), for which the MIC in the data set on Haemophilus influenzae came out at 2 µg/mL (≈ 4.68 µM); with Enterococcus faecalis it was 0.06 µg/mL (≈ 0.14 µM); in the data set with Staphylococcus aureus, 0.5 µg/mL (≈ 1.17 µM); with Escherichia coli [4], 2 µg/mL (≈ 4.68 µM); with Klebsiella pneumoniae, 32 µg/mL (≈ 74.9 µM); in the data set with Proteus mirabilis, 16 µg/mL (≈ 37.4 µM). In addition, the MIC in the data set on Streptococcus pyogenes was 0.008 µg/mL (≈ 0.0187 µM); in the data set on Streptococcus pneumoniae [6] it was 0.016 µg/mL (≈ 0.0374 µM); in the data set on Escherichia coli [7], 2 µg/mL (≈ 4.68 µM); in the data set with Streptococcus pneumoniae [9], 0.016 µg/mL (≈ 0.0374 µM). The values for the ED50 with Escherichia coli [1] and in the data set with Streptococcus pneumoniae [10] were above 50 mg/kg and 2.7 mg/kg, respectively.

As for `CC1=C(C(=O)O)N2C(=O)[C@@H](NC(=O)[C@H](N)c3ccccc3)[C@H]2SC1` [CEPHALEXIN ANHYDROUS], the MIC amounted to 4 µg/mL (≈ 11.5 µM) in the data set with Haemophilus influenzae; 32 µg/mL (≈ 92.1 µM) in the data set with Enterococcus faecalis; 0.5 µg/mL (≈ 1.44 µM) with Staphylococcus aureus; 16 µg/mL (≈ 46.1 µM) with Klebsiella pneumoniae; 4 µg/mL (≈ 11.5 µM) in the data set with Proteus mirabilis; 0.5 µg/mL (≈ 1.44 µM) in the data set with Streptococcus pyogenes. Also, the MIC in the data set on Escherichia coli [7] was 8 µg/mL (≈ 23 µM); in the data set on Streptococcus pneumoniae [9] it was 0.5 µg/mL (≈ 1.44 µM).

As for `N[C@@H](C(=O)N[C@@H]1C(=O)N2C(C(=O)O)=C(C3CC3)OC[C@H]12)c1ccc(O)cc1`, the MIC was found to be 8 µg/mL (≈ 21.4 µM) with Haemophilus influenzae; 1 µg/mL (≈ 2.68 µM) in the data set with Enterococcus faecalis; 0.25 µg/mL (≈ 0.67 µM) in the data set with Staphylococcus aureus; 4 µg/mL (≈ 10.7 µM) in the data set with Escherichia coli [4]; 16 µg/mL (≈ 42.9 µM) in the data set with Klebsiella pneumoniae; 2 µg/mL (≈ 5.36 µM) in the data set on Proteus mirabilis. Also, the MIC with Streptococcus pyogenes was determined as 0.016 µg/mL (≈ 0.0429 µM); in the data set on Streptococcus pneumoniae [6] it was 0.03 µg/mL (≈ 0.0804 µM); in the data set on Escherichia coli [7], 4 µg/mL (≈ 10.7 µM); with Streptococcus pneumoniae [9] it was 0.03 µg/mL (≈ 0.0804 µM). The ED50 in the data set on Escherichia coli [1] was above 50 mg/kg; in the data set with Streptococcus pneumoniae [10], 3.6 mg/kg.

Consider `CCCC1=C(C(=O)O)N2C(=O)[C@@H](NC(=O)[C@H](N)c3ccc(O)cc3)[C@H]2CO1`, for which the MIC in the data set with Enterococcus faecalis was 0.03 µg/mL (≈ 0.0799 µM); in the data set with Staphylococcus aureus, 0.06 µg/mL (≈ 0.16 µM); in the data set on Klebsiella pneumoniae it was 16 µg/mL (≈ 42.6 µM); with Proteus mirabilis it was 4 µg/mL (≈ 10.7 µM); in the data set on Streptococcus pyogenes, 0.004 µg/mL (≈ 0.0107 µM); with Escherichia coli [7], 2 µg/mL (≈ 5.33 µM). Further, in the data set with Streptococcus pneumoniae [9], the MIC is 0.008 µg/mL (≈ 0.0213 µM).
